In ChEMBL document CHEMBL3351402, “An efficient synthesis and biological screening of benzofuran and benzo[d]isothiazole derivatives for Mycobacterium tuberculosis DNA GyrB inhibition” (Bioorg Med Chem, 2014):
Values after ≈ are worked out from the molar mass of the structure shown.

Assays:
[1] = Cytotoxicity against mouse RAW264.7 cells assessed as reduction in cell viability at 100 uM after 72 hrs by MTT assay; format: cell-based; conditions: read-out: INH
Method in brief: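 RAW 264.7 mouse macrophages exposed to compound at 100 µM for 72 h. Viability measured by MTT conversion to formazan, with absorbance at 560 nm after 10 min incubation. Reported as percent inhibition.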

[2] = molecular target: DNA gyrase subunit A/DNA gyrase subunit B (Mycobacterium tuberculosis (strain ATCC 25618 / H37Rv), UniProt P9WG45+P9WG47); test: Inhibition of Mycobacterium tuberculosis DNA gyrase using relaxed pBR322 as substrate after 30 mins by supercoiling assay
DNA gyrase subunit B = DNA gyrase subunit B (Mycobacterium smegmatis, UniProt P0C559); test: Inhibition of purified Mycobacterium smegmatis GyrB at 50 to 100 uM after 100 mins by ATPase assay; design: species or system Mycolicibacterium smegmatis
[3] = test system: Mycobacterium tuberculosis; test: Antimicrobial activity against Mycobacterium tuberculosis H37Rv after 7 days by MABA assay; format: functional; conditions: 168 h
Method in brief: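 M. tuberculosis H37Rv inoculum from fresh LJ medium, resuspended in 7H9 broth (0.1% casitone, 0.5% glycerol, OADC), adjusted to McFarland No. 1 and diluted 1:20. Serial two-fold drug dilutions in 7H9-S. Drug-free and sterile controls. Incubated 7 days at 37 °C, then Alamar blue added and plates re-incubated overnight. MIC = lowest concentration preventing the blue-to-pink change.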

[4] = molecular target: DNA gyrase subunit B (Mycobacterium smegmatis) (UniProt P0C559); test: Inhibition of purified Mycobacterium smegmatis GyrB ATPase activity at 50 to 100 uM after 100 mins by ATPase assay; conditions: Mycolicibacterium smegmatis
Method in brief: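 M. smegmatis GyrB expressed in BL21(DE3)pLysS, IPTG-induced (0.1 mM final), then Ni-NTA purified. Started with MgCl2, 100 min at room temperature. Released phosphate read at 635 nm.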

[5] = molecular target: DNA gyrase subunit A/DNA gyrase subunit B (Mycobacterium tuberculosis (strain ATCC 25618 / H37Rv)) (UniProt P9WG45+P9WG47); test: Binding affinity to Mycobacterium tuberculosis DNA gyrase by differential scanning fluorimetry
Method in brief: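 Thermal shift assay with native GyrB protein. Reaction of 15 µL: assay buffer (50 mM Tris pH 7.4, 1 mM EDTA, 5 mM DTT), GyrB protein (1.5 mg/mL) and Sypro orange dye (1:100). Heated stepwise from 25 °C to 100 °C at 0.6 °C/min. Tm read from dye fluorescence. Shift in Tm of the ligand complex compared with the native protein Tm.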

Sequence of DNA gyrase subunit A/DNA gyrase subunit B (P9WG45 whole entry): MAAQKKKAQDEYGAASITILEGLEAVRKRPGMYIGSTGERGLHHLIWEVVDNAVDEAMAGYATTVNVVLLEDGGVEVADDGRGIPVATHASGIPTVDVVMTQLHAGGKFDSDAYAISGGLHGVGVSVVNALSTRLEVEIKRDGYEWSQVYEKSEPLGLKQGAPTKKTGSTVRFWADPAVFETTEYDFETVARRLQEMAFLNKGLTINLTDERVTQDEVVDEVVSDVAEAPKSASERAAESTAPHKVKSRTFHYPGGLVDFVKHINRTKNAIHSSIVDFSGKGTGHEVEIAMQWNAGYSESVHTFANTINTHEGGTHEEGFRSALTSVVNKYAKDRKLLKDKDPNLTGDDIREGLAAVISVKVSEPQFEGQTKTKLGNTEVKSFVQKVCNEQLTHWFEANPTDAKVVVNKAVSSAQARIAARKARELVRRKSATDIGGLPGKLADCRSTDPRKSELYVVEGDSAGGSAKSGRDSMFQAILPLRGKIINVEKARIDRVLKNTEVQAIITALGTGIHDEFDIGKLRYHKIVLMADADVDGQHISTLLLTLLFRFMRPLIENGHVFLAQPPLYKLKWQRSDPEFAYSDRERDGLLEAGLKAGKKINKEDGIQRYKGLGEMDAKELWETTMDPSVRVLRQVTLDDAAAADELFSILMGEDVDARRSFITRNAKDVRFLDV
Sequence of DNA gyrase subunit A/DNA gyrase subunit B (P9WG47 whole entry): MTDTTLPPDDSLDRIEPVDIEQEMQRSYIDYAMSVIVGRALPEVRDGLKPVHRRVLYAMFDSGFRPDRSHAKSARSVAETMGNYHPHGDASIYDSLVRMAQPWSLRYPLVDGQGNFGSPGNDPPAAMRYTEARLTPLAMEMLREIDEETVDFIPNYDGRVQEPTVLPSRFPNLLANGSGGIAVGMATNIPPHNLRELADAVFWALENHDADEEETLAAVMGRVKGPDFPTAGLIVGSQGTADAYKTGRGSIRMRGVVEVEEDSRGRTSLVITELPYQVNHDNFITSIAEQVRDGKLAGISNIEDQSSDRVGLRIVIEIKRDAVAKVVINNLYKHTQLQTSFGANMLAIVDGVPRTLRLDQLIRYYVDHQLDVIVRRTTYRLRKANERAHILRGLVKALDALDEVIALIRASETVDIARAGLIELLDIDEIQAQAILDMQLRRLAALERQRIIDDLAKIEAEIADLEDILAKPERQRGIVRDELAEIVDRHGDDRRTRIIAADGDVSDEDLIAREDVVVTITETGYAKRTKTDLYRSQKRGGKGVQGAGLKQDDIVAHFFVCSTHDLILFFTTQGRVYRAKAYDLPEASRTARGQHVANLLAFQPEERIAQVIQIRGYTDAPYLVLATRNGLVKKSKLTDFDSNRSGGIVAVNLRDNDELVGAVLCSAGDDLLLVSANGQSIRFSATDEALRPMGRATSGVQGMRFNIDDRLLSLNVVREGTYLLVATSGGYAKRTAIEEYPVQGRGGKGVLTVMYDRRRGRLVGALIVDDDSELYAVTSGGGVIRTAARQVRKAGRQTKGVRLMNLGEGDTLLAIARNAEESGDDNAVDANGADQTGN
Sequence of DNA gyrase subunit B (Mycobacterium smegmatis) (P0C559 2-675 limits assumed): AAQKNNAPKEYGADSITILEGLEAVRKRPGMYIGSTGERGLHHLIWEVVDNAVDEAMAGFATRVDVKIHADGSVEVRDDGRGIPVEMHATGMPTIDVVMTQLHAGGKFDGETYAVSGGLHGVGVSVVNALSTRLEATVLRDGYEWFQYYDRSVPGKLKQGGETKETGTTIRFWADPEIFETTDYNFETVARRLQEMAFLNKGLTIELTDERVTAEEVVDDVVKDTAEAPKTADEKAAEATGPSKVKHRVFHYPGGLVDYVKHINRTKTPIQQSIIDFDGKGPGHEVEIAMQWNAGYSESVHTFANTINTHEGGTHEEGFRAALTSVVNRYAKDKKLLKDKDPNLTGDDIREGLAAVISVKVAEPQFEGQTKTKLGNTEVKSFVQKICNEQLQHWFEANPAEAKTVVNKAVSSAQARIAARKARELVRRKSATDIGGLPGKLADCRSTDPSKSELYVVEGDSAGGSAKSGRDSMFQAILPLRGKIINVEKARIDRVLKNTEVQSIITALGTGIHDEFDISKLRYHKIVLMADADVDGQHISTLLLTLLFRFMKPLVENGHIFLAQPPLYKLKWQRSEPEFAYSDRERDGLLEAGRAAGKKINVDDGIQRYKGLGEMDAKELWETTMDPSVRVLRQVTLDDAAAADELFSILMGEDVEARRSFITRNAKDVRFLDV
Sequence of DNA gyrase subunit B (P0C559 whole entry): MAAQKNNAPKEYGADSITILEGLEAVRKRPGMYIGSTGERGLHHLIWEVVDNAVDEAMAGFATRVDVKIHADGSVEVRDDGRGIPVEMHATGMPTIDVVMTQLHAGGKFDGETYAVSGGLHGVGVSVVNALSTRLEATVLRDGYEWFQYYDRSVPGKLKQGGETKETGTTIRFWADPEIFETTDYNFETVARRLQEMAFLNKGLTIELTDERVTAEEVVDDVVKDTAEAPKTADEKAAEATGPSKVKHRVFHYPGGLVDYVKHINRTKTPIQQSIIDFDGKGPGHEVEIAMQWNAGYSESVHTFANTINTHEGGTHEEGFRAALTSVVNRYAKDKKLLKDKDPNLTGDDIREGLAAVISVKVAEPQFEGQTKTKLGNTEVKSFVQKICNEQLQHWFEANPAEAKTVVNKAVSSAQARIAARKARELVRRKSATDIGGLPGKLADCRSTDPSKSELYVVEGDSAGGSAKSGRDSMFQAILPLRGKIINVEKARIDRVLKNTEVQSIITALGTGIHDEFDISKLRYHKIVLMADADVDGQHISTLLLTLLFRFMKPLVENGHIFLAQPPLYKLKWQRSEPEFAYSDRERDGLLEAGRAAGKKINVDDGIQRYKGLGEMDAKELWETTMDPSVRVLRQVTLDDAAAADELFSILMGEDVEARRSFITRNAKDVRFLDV

Row | Compound | cytotoxicity at 72 h, 100 µM [1] [%] | IC50 [2] [µM] | IC50 (DNA gyrase subunit B) [µM] | MIC [3] [µM] | inhibition [4] [%] | Tm [5] [°C]
1 | CC(=O)c1ccc(NC(=S)N2CCN(c3nsc4ccccc34)CC2)cc1 | 40.7 | 8.4 | 11.1 | 13.8 (≈ 5.48 µg/mL) | – | –
2 | COc1ccc(NC(=S)N2CCN(c3nsc4ccccc34)CC2)cc1 | 19 | 1.05 | 2.86 | 3.54 (≈ 1.36 µg/mL) | > 60 | –
3 | CO[C@H]1/C=C/O[C@@]2(C)Oc3c(C)c(O)c4c(O)c(c(/C=N/N5CCN(C)CC5)c(O)c4c3C2=O)NC(=O)/C(C)=C\C=C\[C@H](C)[C@H](O)[C@@H](C)[C@@H](O)[C@@H](C)[C@H](OC(C)=O)[C@@H]1C [RIFAMPIN] | – | – | – | 0.23 (≈ 0.189 µg/mL) | – | –
4 | CCOC(=O)c1cc2cc(N3CCN(C(=S)Nc4ccc(Cl)cc4)CC3)ccc2o1 | 30 | 13.2 | 35.2 | 16.1 (≈ 7.13 µg/mL) | – | –
5 | CCOC(=O)c1cc2cc(N3CCN(C(=O)NCc4ccccc4)CC3)ccc2o1 | 40.9 | 3.12 | 4.32 | 35.5 (≈ 14.4 µg/mL) | > 60 | –
6 | CCOC(=O)c1cc2cc(N3CCN(C(=O)Nc4ccc(OC)cc4)CC3)ccc2o1 | 19.9 | 7.33 | 8.19 | 4.24 (≈ 1.8 µg/mL) | > 60 | –
7 | CCOC(=O)c1cc2cc(N3CCN(C(=S)NCc4ccccc4)CC3)ccc2o1 | 45.8 | 9.1 | 20.4 | 33.9 (≈ 14.4 µg/mL) | – | –
8 | S=C(Nc1ccccc1)N1CCN(c2nsc3ccccc23)CC1 | 39.3 | 3.9 | 9.14 | 15.2 (≈ 5.4 µg/mL) | > 60 | –
9 | CCOC(=O)c1cc2cc(N3CCN(C(=S)Nc4ccc(OC)cc4)CC3)ccc2o1 | 20.6 | 19.8 | 24.4 | 16.2 (≈ 7.14 µg/mL) | – | –
10 | CCOC(=O)c1cc2cc(N3CCN(C(=O)Nc4ccc([N+](=O)[O-])cc4)CC3)ccc2o1 | 19.6 | 2.93 | 5.07 | 16.3 (≈ 7.15 µg/mL) | > 60 | –
11 | S=C(Nc1ccc(Cl)cc1)N1CCN(c2nsc3ccccc23)CC1 | 44.2 | 4.21 | 9.32 | 3.51 (≈ 1.37 µg/mL) | > 60 | –
12 | CCOC(=O)c1cc2cc(N3CCN(C(=S)Nc4ccc(C(C)=O)cc4)CC3)ccc2o1 | 21.2 | 16.9 | 27.3 | 31.5 (≈ 14.2 µg/mL) | – | –
13 | CC1COc2c(N3CCN(C)CC3)c(F)cc3c(=O)c(C(=O)O)cn1c23 (stereo not given) [OFLOXACIN] | – | – | – | 2.16 (≈ 0.781 µg/mL) | – | –
14 | NNC(=O)c1ccncc1 [ISONIAZID] | – | – | – | 0.66 (≈ 0.0905 µg/mL) | – | –
15 | CC[C@@H](CO)NCCN[C@@H](CC)CO [ETHAMBUTOL] | – | – | – | 0.66 (≈ 0.135 µg/mL) | – | –
16 | COc1ccc(NC(=O)N2CCN(c3nsc4ccccc34)CC2)cc1 | 37.6 | 12.2 | 26.2 | 14.7 (≈ 5.42 µg/mL) | – | –

Row | Compound | cytotoxicity at 72 h, 100 µM [1] [%] | IC50 [2] [µM] | IC50 (DNA gyrase subunit B) [µM] | MIC [3] [µM] | inhibition [4] [%] | Tm [5] [°C]
17 | CCOC(=O)c1cc2cc(N3CCN(C(=O)Nc4ccc(Cl)cc4)CC3)ccc2o1 | 19.2 | 18.2 | 20.7 | 16.8 (≈ 7.17 µg/mL) | – | –
18 | O=C(NCc1ccc(Cl)cc1)N1CCN(c2nsc3ccccc23)CC1 | 29.1 | 3.55 | 6.88 | 14.1 (≈ 5.46 µg/mL) | > 60 | –
19 | S=C(NCc1ccccc1)N1CCN(c2nsc3ccccc23)CC1 | 19.1 | > 25 | 46 | 14.7 (≈ 5.42 µg/mL) | – | –
20 | CC(=O)c1ccc(NC(=O)N2CCN(c3nsc4ccccc34)CC2)cc1 | 20.2 | 9.51 | 29.3 | 28.7 (≈ 10.9 µg/mL) | – | –
21 | CCOC(=O)c1cc2cc(N3CCN(C(=S)Nc4ccccc4)CC3)ccc2o1 | 22.9 | 7.2 | 15.6 | 35.3 (≈ 14.4 µg/mL) | – | –
22 | O=C(Nc1ccc(Cl)cc1)N1CCN(c2nsc3ccccc23)CC1 | 20.3 | 0.42 | 1.77 | 3.44 (≈ 1.28 µg/mL) | > 60 | 46.1
23 | CCOC(=O)c1cc2cc(N3CCN(C(=S)NCc4ccc(Cl)cc4)CC3)ccc2o1 | 41.5 | 11.3 | 29.9 | 62 (≈ 28.4 µg/mL) | – | –
24 | O=C(Nc1ccc([N+](=O)[O-])cc1)N1CCN(c2nsc3ccccc23)CC1 | 20.9 | 12.2 | 27.1 | 28.5 (≈ 10.9 µg/mL) | – | –
25 | O=C(NCc1ccccc1)N1CCN(c2nsc3ccccc23)CC1 | 30.2 | 1.18 | 2.36 | 1.9 (≈ 0.67 µg/mL) | > 60 | –
26 | S=C(NCc1ccc(Cl)cc1)N1CCN(c2nsc3ccccc23)CC1 | 25.9 | 4.4 | 11.3 | 6.82 (≈ 2.75 µg/mL) | – | –
27 | CCOC(=O)c1cc2cc(N3CCN(C(=O)Nc4ccccc4)CC3)ccc2o1 | 21.3 | 7.14 | 16.9 | 92.6 (≈ 36.4 µg/mL) | – | –
28 | CCOC(=O)c1cc2cc(N3CCN(C(=O)NCc4ccc(Cl)cc4)CC3)ccc2o1 | 21.6 | 1.61 | 2.97 | 64.6 (≈ 28.6 µg/mL) | > 60 | –
29 | O=C(Nc1ccccc1)N1CCN(c2nsc3ccccc23)CC1 | 27 | 4.59 | 19.9 | 68.9 (≈ 23.3 µg/mL) | – | –
30 | CCOC(=O)c1cc2cc(N3CCN(C(=O)Nc4ccc(C(C)=O)cc4)CC3)ccc2o1 | 21.6 | 3.55 | 7.86 | 83.5 (≈ 36.4 µg/mL) | > 60 | –
31 | CCOC(=O)c1cc2cc(N3CCN(C(=S)Nc4ccc([N+](=O)[O-])cc4)CC3)ccc2o1 | 25.8 | 10.6 | 12.9 | 62.6 (≈ 28.4 µg/mL) | > 60 | –
32 | O=[N+]([O-])c1ccc(NC(=S)N2CCN(c3nsc4ccccc34)CC2)cc1 | 27.6 | 0.83 | 1.81 | 13.7 (≈ 5.48 µg/mL) | > 60 | –
